Our source for the fluorescence artifact activation values is PubChem BioAssay AID504382 (The Scripps Research Institute Molecular Screening Center, 2011).

Values joined by “and” are separate entries in the source; they are usually repeats but may differ in a detail not shown here. Equal values may be shown once. Out of some 2,500 compounds screened, about 460 (18%) were called active. Not all results are given here. Unmarked numbers belong to inactive results.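 How the source made its calls: active means mean activation above a cutoff of low control average plus 3 SD from the earlier screen (cut at about 12% in these data); inactive means the rest.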

This assay can be described thus: IANBD-channel fluorescence artefacts in buffer – biochemical, artefact control for cardiac RTF calcium sensitizer project, confirmation (AID 504382). Conditions: IANBD fluorescence interference counterscreen, EC20 Ca2+, at 7.2 µM, hits give high values, scaled: EC20 calcium 0, EC100 calcium 100. Summed up:
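Medium: MOPS buffer, 190 mM, with KCl, MgCl2, EGTA, NTA, DTT, pH 7.20; Dosing: one dose of 7.2 µM, 0.7% DMSO; Probe or stimulus: calcium at EC20 level, 0.472 mM final; Incubation: 15 min, 25 °C; Evaluation: compound fluorescence interference relative to control well signal range; Signal: fluorescence, 480/540 nm.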
Consider `O=C(N1CCOCC1)N1CCN(c2ccc(F)cc2)CC1`, for which the fluorescence artifact activation is 0.02%.

`CS/C(=N\S(=O)(=O)c1cccs1)Nc1cccc(Cl)c1C`: the fluorescence artifact activation was 16.4% (active). The result for `O=C(Nc1ccccc1)C1CC2CCCC(C1)C2=O` (stereo not drawn) reads 2.4%; that for `C[C@H]1CN([C@@H](C)CO)C(=O)c2cccc(NC(=O)c3nc4ccccc4s3)c2O[C@H]1CN(C)C(=O)Nc1ccc(F)cc1`, 0.31%; that for `CN1CCC2(CC1)C1CN(C)CC=C1C(C#N)=C(N)C2(C#N)C#N` (stereo not drawn), -0.05% and 6.98%. The result for `O=C(NC1CC1)c1cccc2c1C(=O)c1ccc(N3CCC(Cc4ccccc4)CC3)cc1S2(=O)=O` reads -0.05%; that for `O=S(=O)(Nc1nc2ccccc2nc1NCCO)c1cccc(Cl)c1`, 57.1% (active); that for `O=C(NCc1ccc(OC(F)(F)F)cc1)c1cccc2c1C(=O)c1ccc(N3CCCCC3)cc1S2(=O)=O`, 0.89%. With `COc1ccc(C2c3ccc(O)cc3Oc3ncn(CCN4CCOCC4)c(=N)c32)cc1OC` (stereo not drawn) the figure was 5.12%; with `O=C(Nc1ccc(Cl)c(Cl)c1)Nc1ccc([N+](=O)[O-])cn1`, 8.85%; with `COc1ccc(/C=N/N=C2/CC(C)(C)Cc3n[nH]c(=O)cc32)cc1`, 357% (active). For `CC1(C)CC(=O)C(C=Nc2ccc(C(=O)c3ccccc3)cc2N=CC2=C(O)CC(C)(C)CC2=O)=C(O)C1`, the fluorescence artifact activation is 0.03%.

As for `N#C/C(=C\c1ccccn1)c1nc2ccccc2s1`, the fluorescence artifact activation was 0.06%. Take `N#Cc1c(NCCCO)nc(-c2ccccc2)c2c1CCCC2`: the fluorescence artifact activation was 4.04%. With `COc1ccc(/C=C2\CC/C(=C\c3ccc(OC)cc3OC)C2=O)c(OC)c1` the figure was 9.84%; with `CCN(CC)c1ccc(-c2sc(Nc3ccccc3)n[n+]2-c2ccc(F)cc2)cc1`, 3.87%. Turning to `Cc1ccc(/C=C/c2ccc(N(C)C)cc2)[n+](C)c1`, the fluorescence artifact activation is 1.46%. The result for `O=C(NCc1ccc(F)cc1)c1cccc2c1C(=O)c1ccc(N3CCC(Cc4ccccc4)CC3)cc1S2(=O)=O` reads 0.01%; that for `COC(=O)CSc1nc2c(c(=O)n(C)c(=O)n2C)n1CCCc1ccccc1`, 52.3% (active). The result for `Cc1ccc(/C=C2\Oc3c(ccc(O)c3CN3CCN(CCO)CC3)C2=O)cc1` reads 4.11%. The result for `N=c1oc2c3c4c(cc2cc1C(=O)Nc1ccccc1)CCCN4CCC3` reads 4.85%; that for `Cn1cc(/C=C2\SC(=S)N(N3CCOCC3)C2=O)c2ccccc21`, 0.4%.

Regarding `CCCN1C(=O)/C(=C/c2ccc(N3CCOCC3)cc2)NC1=S`, the fluorescence artifact activation is 131% (active). Turning to `Cc1cc(N2CCN(c3nc(-c4ccc([N+](=O)[O-])cc4)cs3)CC2)c2ccccc2n1`, the fluorescence artifact activation was 3.28%.

In the case of `CC(C)c1ccc(C2c3[nH]c4ccccc4c3C[C@H]3C(=O)N(c4ccccc4C(=O)N4CCC(C(=O)O)CC4)C(=O)N23)cc1` (stereo partly drawn), the fluorescence artifact activation is 0.07%. The result for `CCn1c(=O)c(C(=O)CN2CCCc3ccccc32)c(N)n(Cc2ccccc2)c1=O` reads 15.2% (active). For the molecule `CCN(CC)c1ccc2cc(C=O)c(=O)oc2c1`, the fluorescence artifact activation was 5.57%. The result for `Nc1c(C(=O)Nc2ccccc2F)sc2nc(Cc3ccccc3)cc(C(F)(F)F)c12` reads 0.07%; that for `Cn1cc(/C=C/c2cc[n+](C)cc2)c2cc(Cl)ccc21`, 0.1%.

For `COc1cc(C2C=C(c3cccs3)Nc3ncnn32)cc(OC)c1OC` (stereo not drawn), the fluorescence artifact activation was 0.2%. With `Cc1cc(/C=C2\NC(=S)N(C)C2=O)ccc1N1CCCC1` the figure was 2.17%; with `CCSC1=NSC2=NC(=O)/C(=C\c3coc4ccccc4c3=O)C(=N)N12`, 24.5% (active); with `O=[N+]([O-])c1ccc(C2=NN(c3ccccc3)C(c3ccco3)C2)cc1` (stereo not drawn), -0.01%. For `O=C(O)c1cccc2c1-c1c(cccc1[N+](=O)[O-])C2`, the fluorescence artifact activation was 706% (active). With `O=c1c(-c2ccc(O)cc2O)coc2cc(O)cc(O)c12` the figure was 0.09%; with `O=C1CCC/C(=N/NC(=O)c2sc3ccccc3c2Cl)C1`, 0.36%. With `Nc1cccc2c1C(=O)N(c1ccccc1)C2=O` the figure was 1.26%.

As for `O=C(NCc1ccco1)c1cccc2c1C(=O)c1ccc(N3CCCC3)cc1S2(=O)=O`, the fluorescence artifact activation was 0.41%. `COc1ccc(OCCNC(=O)c2ccc(C)cc2)cc1`: the fluorescence artifact activation was 6.32%. With `CC(C)(C)NC(=O)NC(=O)Cn1ccsc1=N` the figure was 40% (active); with `COc1ccc(/C=c2\s/c(=C/C(=O)c3ccc(C)cc3)[nH]c2=O)c(OC)c1`, 0.16%; with `CCOC(=O)c1c(-c2ccccc2Cl)csc1NC(=O)c1cc(S(=O)(=O)N2CCOCC2)ccc1C`, -0.04%. The result for `Cc1ccc(S(=O)(=O)N2CCOCC2)cc1NC(=O)CSc1nccn1C` reads 0.07%; that for `Cc1cnc(C(=O)Nc2nnc(SCc3c(Cl)cccc3Cl)s2)cn1`, 1.18%; that for `CC(/C=N/Nc1ccc2nncn2n1)=C\c1ccccc1`, 12.9% (active). Take `N#C/C(=C/c1ccc(N2CCOCC2)o1)C(=O)NC1CCCCC1`: the fluorescence artifact activation is -0.06%. The result for `O=C(/C=C/c1cn(CC(O)CN2CCCCCC2)c2ccccc12)c1cccs1` (stereo not drawn) reads 5.69%; that for `COc1cc([N+](=O)[O-])ccc1N/C=C/C(=O)c1cccs1`, 0.6%. The result for `COc1ccc(NC(=O)CCN2CCCC2)c(OC)c1` reads 27.4% (active); that for `Clc1ccccc1/C=N/NC1=Nc2cccc3cccc1c23`, 0.08%.

With `COc1cc(/C=C/C(O)=C/C(=O)/C=C/c2ccc(O)cc2)ccc1O`, the fluorescence artifact activation is 0.51%.

For the molecule `CC(C)(C)C(=O)/C=c1\s/c(=C\c2ccc(-c3ccc([N+](=O)[O-])cc3)o2)c(=O)n1CC(=O)NC(N)=O`, the fluorescence artifact activation was 7.12%. With `O=C(NC(NC(=S)Nc1ccccc1C(=O)O)C(Cl)(Cl)Cl)c1ccco1` (stereo not drawn) the figure was 0%. As for `Nc1ccc2cc3[nH]c4cc(N)ccc4c3nc2c1`, the fluorescence artifact activation was 2.11%. The result for `CC(=O)Nc1ccccc1` reads -0.1%; that for `C#CCOCCOCCOCCNc1nc(N2CCN(C(=O)CCCCCCCCCCNC(=O)[C@@H](CCSC)n3cc(CCO)nn3)CC2)nc(N2CCN(C(=O)CCCCCCCCCCNC(=O)[C@H](CCSC)n3cc(CCO)nn3)CC2)n1`, 0.15%. With `Cn1cccc1/C=C1\CCC/C(=C\c2cccn2C)C1=O` the figure was 0.94%. The result for `COC(=O)c1c(=O)n(O)c2ccc(OC)cc2[n+]1[O-]` reads 0.04%; that for `CCN(CC(=O)N1CCCC1)S(=O)(=O)c1ccc(OC)cc1`, 87% (active).

Turning to `Cc1cc(C)n(C2CCCCC2OC(=O)CCc2ccccc2)n1` (stereo not drawn), the fluorescence artifact activation was 13% (active).

For `O=C(c1ccc2c(=O)n3c(nc2c1)CCCCC3)N1CCN(c2cccc(Cl)c2)CC1`, the fluorescence artifact activation is 0.04%.

As for `O=c1cc2c(c(-c3ccccc3)n1Cc1ccccc1)[C@H](CCO)NC2`, the fluorescence artifact activation was 0.32%. With `Cc1ccc(-c2ccc(OC(=O)c3ccc(=O)[nH]c3)c(C)c2)cc1` the figure was 4.65%. Take `CCc1ccc(/C=C2/C(=O)N(C)C(=S)N2CC(=O)OC)s1`: the fluorescence artifact activation is 2.56%. With `O=C1NC(c2ccco2)Nc2sc3c(c21)CCN(Cc1ccccc1)C3` (stereo not drawn) the figure was 0.37%; with `O=C(O)c1cccc2c1C(=O)c1ccc(N3CCCC3)cc1S2(=O)=O`, -0.07%; with `COc1ccc(/C=N/NC(=O)c2cccc([N+](=O)[O-])c2)cc1O`, 0.08%. The result for `C=CCN1C(=O)c2cccc3c(N4CCCCC4)ccc(c23)C1=O` reads 2.88%; that for `CN1CC=C2C(C#N)=C(N)C(C#N)(C#N)C(CCc3ccccc3)C2C1` (stereo not drawn), 12.7% (active); that for `O=C(CSc1n[nH]c(-c2cccs2)n1)N1CCOCC1`, -0.05%. With `COCCn1c(=NC(=O)/C=C/c2ccccc2)sc2cc(NC(C)=O)ccc21`, the fluorescence artifact activation was 3.82%.

Consider `OCCNCc1cccc(OCc2ccc(Cl)cc2)c1`, for which the fluorescence artifact activation is 61% (active). With `CC(C)n1cnc2c(NCc3ccccc3)cc(N[C@H](C)CO)cc21` the figure was -0.08%; with `O=C1CCCC(=NNC(=O)c2cc3ccccc3cc2O)C1`, 0.08%; with `Cc1[nH]c2ccccc2c1/C=C/c1cc[n+](C)cc1`, 3%. With `CC(=O)Nc1ccc2cc3ccc(NC(C)=O)cc3nc2c1` the figure was 11.6%; with `Cc1nnc(N/N=C/c2ccc(O)c([N+](=O)[O-])c2)[nH]c1=O`, 8.03%; with `CCNC(=O)NNC(=O)C1CC(c2cccs2)=NO1` (stereo not drawn), 0%. For the molecule `Cc1ccc(C(=O)NN2C(=O)/C(=C/c3cccn3C)SC2=S)cc1`, the fluorescence artifact activation is 4.27%. On to `COc1ccc(O)c(/C=C2/SC(=S)N(Cc3ccccc3)C2=O)c1`, for which the fluorescence artifact activation is 0.17%. With `CC[n+]1ccc(/C=C/c2c[nH]c3ccccc23)cc1` the figure was 59.8% (active); with `C=CCNC(=S)N(CC=C)C1CCS(=O)(=O)C1` (stereo not drawn), 0.07%; with `CC(=O)c1nnn(-c2cccc(C#N)c2)c1C`, 0.2%. With `O=C(O)c1ncc(-c2ccccc2)cn1` the figure was 43.6% (active). For `COc1ccc(CN2CCC(C(=O)N3CCN(c4ccccc4F)CC3)CC2)cc1OC`, the fluorescence artifact activation was 0.36%.

`CC(COC(=O)c1ccccc1)(COC(=O)c1ccccc1)/[N+]([O-])=C/c1ccccc1`: the fluorescence artifact activation is 9.45%. With `CC(=O)c1cccc(NC(=O)Cn2nc(-c3ccccc3Cl)ccc2=O)c1` the figure was 0.29%; with `Oc1ccc2nnc3c(Br)cnn3c2c1`, 0.07%; with `C/C(N)=C(/C#N)C(=O)CSc1n[nH]c(-c2cccs2)n1`, 0.14%. The result for `O=C/C(=C\Nc1ccc(S(=O)(=O)CCO)cc1)c1nc2cc(Cl)ccc2o1` reads 20.2% (active); that for `Cc1ccc(O)c(C(=O)c2cc(C#N)c(=O)n(-c3nccs3)c2)c1`, 0.06%; that for `CC(=O)Nc1ccc(Nc2c3c4c(cccc4n(C)c2=O)C(=O)c2ccccc2-3)cc1`, 5.51%. Turning to `O=C1/C(=C/c2cccs2)N=C(c2cccs2)N1Nc1ccccc1`, the fluorescence artifact activation is 4.3%.
